Results: ChEMBL document CHEMBL1126811, “Fluorinated and iodinated dopamine agents: D2 imaging agents for PET and SPECT” (J Med Chem, 1993)

Columns and labels:
Rattus norvegicus [1] = assay: Biodistribution of radioligand [125I]FIDA1 in kidney of rat after 120 minutes after an intravenous injection is given (average of 3 rats); assay type: ADME, organism-based; conditions: in vivo, 2 h
How it was run: (§1)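 Male Sprague–Dawley rats (225–300 g) were given 0.2 mL saline containing the radioiodinated ligand (8–10 μCi) into the femoral vein under ether anesthesia. They were killed at set times by cardiac excision. Organs were weighed and γ-counted against diluted aliquots of the injected dose and expressed as % dose/organ. Blood and muscle were taken as 7% and 40% of body weight. Three rats were used per point.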

Rattus norvegicus [2] = assay: Biodistribution of radioligand [125I]FIDA1 in thyroid of rat after 2 minutes after an intravenous injection is given (average of 3 rats); assay type: ADME, organism-based, Thyroid gland; conditions: in vivo; how it was run: as §1
Rattus norvegicus [3] = assay: Biodistribution of radioligand [125I]FIDA1 in muscle of rat after 30 minutes after an intravenous injection is given (average of 2 rats); assay type: ADME, organism-based, Muscle tissue; conditions: in vivo, 0.5 h
Rattus norvegicus [4] = assay: Uptake of radioligand [125I]FIDA1 by cortex in rat after 30 minutes after an intravenous injection is given (average of 2 rats); assay type: ADME, organism-based; conditions: in vivo, 0.5 h
How it was run: (§2)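 Male Sprague–Dawley rats (225–300 g) under ether anesthesia received radioiodinated tracer (8–10 μCi in 0.2 mL saline) into the femoral vein. They were killed by cardiac excision at set times. Cortex, striatum, hippocampus and cerebellum were dissected, weighed and gamma-counted. Results are % dose/gram against diluted injected dose.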

Rattus norvegicus [5] = assay: Uptake of radioligand [125I]FIDA1 by striatum in rat after 30 minutes after an intravenous injection is given (average of 2 rats); assay type: ADME, organism-based; conditions: in vivo, 0.5 h; how it was run: as §2
Rattus norvegicus [6] = assay: Biodistribution of radioligand [125I]FIDA1 in heart of rat after 30 minutes after an intravenous injection is given (average of 2 rats); assay type: ADME, organism-based; conditions: in vivo, 0.5 h
Rattus norvegicus [7] = assay: Biodistribution of radioligand [125I]FIDA1 in muscle of rat after 120 minutes after an intravenous injection is given (average of 2 rats); assay type: ADME, organism-based, Muscle tissue; conditions: in vivo, 2 h
Rattus norvegicus [8] = assay: Biodistribution of radioligand [125I]FIDA1 in liver of rat after 30 minutes after an intravenous injection is given (average of 2 rats); assay type: ADME, organism-based; conditions: in vivo, 0.5 h
Rattus norvegicus [9] = assay: Uptake of radioligand [125I]FIDA1 by hippo-campus in rat after 2 minutes after an intravenous injection is given (average of 3 rats); assay type: ADME, organism-based; conditions: in vivo; how it was run: as §2
Rattus norvegicus [10] = assay: Biodistribution of radioligand [125I]FIDA1 in thyroid of rat after 30 minutes after an intravenous injection is given (average of 2 rats); assay type: ADME, organism-based, Thyroid gland; conditions: in vivo, 0.5 h
Rattus norvegicus [11] = assay: Uptake of radioligand [125I]-FIDA1 by hippo-campus in rat after 60 minutes after an intravenous injection is given (average of 3 rats); assay type: ADME, organism-based; conditions: in vivo, 1 h; how it was run: as §2
Rattus norvegicus [12] = assay: Uptake of radioligand [125I]FIDA1 by hippo-campus in rat after 120 minutes after an intravenous injection is given (average of 3 rats); assay type: ADME, organism-based; conditions: in vivo, 2 h; how it was run: as §2
Rattus norvegicus [13] = assay: Biodistribution of radioligand [125I]FIDA1 in brain of rat after 30 minutes after an intravenous injection is given (average of 2 rats); assay type: ADME, organism-based; conditions: in vivo, 0.5 h
Rattus norvegicus [14] = assay: Uptake of radioligand [125I]-FIDA1 by cerebellum in rat after 30 minutes after an intravenous injection is given (average of 2 rats); assay type: ADME, organism-based; conditions: in vivo, 0.5 h; how it was run: as §2
Rattus norvegicus [15] = assay: Uptake of radioligand [125I]FIDA1 by cortex in rat after 60 minutes after an intravenous injection is given (average of 3 rats); assay type: ADME, organism-based; conditions: in vivo, 1 h; how it was run: as §2
Rattus norvegicus [16] = assay: Biodistribution of radioligand [125I]FIDA1 in lung of rat after 30 minutes after an intravenous injection is given (average of 2 rats); assay type: ADME, organism-based; conditions: in vivo, 0.5 h
Rattus norvegicus [17] = assay: Biodistribution of radioligand [125I]FIDA1 in spleen of rat after 30 minutes after an intravenous injection is given (average of 2 rats); assay type: ADME, organism-based; conditions: in vivo, 0.5 h
Rattus norvegicus [18] = assay: Biodistribution of radioligand [125I]FIDA1 in skin of rat after 30 minutes after an intravenous injection is given (average of 2 rats); assay type: ADME, organism-based, Zone of skin; conditions: in vivo, 0.5 h
Rattus norvegicus [19] = assay: Uptake of radioligand [125I]FIDA1 by hippo-campus in rat after 30 minutes after an intravenous injection is given (average of 2 rats); assay type: ADME, organism-based; conditions: in vivo, 0.5 h; how it was run: as §2
Rattus norvegicus [20] = assay: Uptake of radioligand [125I]FIDA1 by hippocampus in rat after 120 minutes after an intravenous injection is given (average of 3 rats); assay type: ADME, organism-based; conditions: in vivo, 2 h; how it was run: as §2
Rattus norvegicus [21] = assay: Biodistribution of radioligand [125I]FIDA1 in brain of rat after 30 minutes after an intravenous injection is given (average of 3 rats); assay type: ADME, organism-based; conditions: in vivo, 0.5 h; how it was run: as §1
Rattus norvegicus [22] = assay: Uptake of radioligand [125I]FIDA1 by cerebellum in rat after 30 minutes after an intravenous injection is given (average of 3 rats); assay type: ADME, organism-based; conditions: in vivo, 0.5 h; how it was run: as §2
Rattus norvegicus [23] = assay: Biodistribution of radioligand [125I]FIDA1 in blood of rat after 120 minutes after an intravenous injection is given (average of 3 rats); assay type: ADME, organism-based; conditions: in vivo, 2 h; how it was run: as §1
Rattus norvegicus [24] = assay: Biodistribution of radioligand [125I]FIDA1 in skin of rat after 30 minutes after an intravenous injection is given (average of 3 rats); assay type: ADME, organism-based, Zone of skin; conditions: in vivo, 0.5 h; how it was run: as §1
Rattus norvegicus [25] = assay: Uptake of radioligand [125I]FIDA1 by striatum in rat after 30 minutes after an intravenous injection is given (average of 3 rats); assay type: ADME, organism-based; conditions: in vivo, 0.5 h; how it was run: as §2
Rattus norvegicus [26] = assay: Biodistribution of radioligand [125I]FIDA1 in muscle of rat after 30 minutes after an intravenous injection is given (average of 3 rats); assay type: ADME, organism-based, Muscle tissue; conditions: in vivo, 0.5 h; how it was run: as §1
Rattus norvegicus [27] = assay: Uptake of radioligand [125I]-FIDA1 by cortex in rat after 30 minutes after an intravenous injection is given (average of 3 rats); assay type: ADME, organism-based; conditions: in vivo, 0.5 h; how it was run: as §2
Rattus norvegicus [28] = assay: Biodistribution of radioligand [125I]FIDA1 in spleen of rat after 30 minutes after an intravenous injection is given (average of 3 rats); assay type: ADME, organism-based; conditions: in vivo, 0.5 h; how it was run: as §1
Rattus norvegicus [29] = assay: Biodistribution of radioligand [125I]FIDA1 in muscle of rat after 120 minutes after an intravenous injection is given (average of 3 rats); assay type: ADME, organism-based, Muscle tissue; conditions: in vivo, 2 h; how it was run: as §1
Rattus norvegicus [30] = assay: Biodistribution of radioligand [125I]FIDA1 in thyroid of rat after 30 minutes after an intravenous injection is given (average of 3 rats); assay type: ADME, organism-based, Thyroid gland; conditions: in vivo, 0.5 h; how it was run: as §1
Rattus norvegicus [31] = assay: Uptake of radioligand [125I]FIDA1 by hippocampus in rat after 2 minutes after an intravenous injection is given (average of 3 rats); assay type: ADME, organism-based; conditions: in vivo; how it was run: as §2
Rattus norvegicus [32] = assay: Uptake of radioligand [125I]FIDA1 by hippocampus in rat after 60 minutes after an intravenous injection is given (average of 3 rats); assay type: ADME, organism-based; conditions: in vivo, 1 h; how it was run: as §2
Rattus norvegicus [33] = assay: Uptake of radioligand [125I]-FIDA1 by hippocampus in rat after 30 minutes after an intravenous injection is given (average of 3 rats); assay type: ADME, organism-based; conditions: in vivo, 0.5 h; how it was run: as §2
Rattus norvegicus [34] = assay: Biodistribution of radioligand [125I]FIDA1 in lung of rat after 30 minutes after an intravenous injection is given (average of 3 rats); assay type: ADME, organism-based; conditions: in vivo, 0.5 h; how it was run: as §1
Rattus norvegicus [35] = assay: Biodistribution of radioligand [125I]FIDA1 in heart of rat after 30 minutes after an intravenous injection is given (average of 3 rats); assay type: ADME, organism-based; conditions: in vivo, 0.5 h; how it was run: as §1
Rattus norvegicus [36] = assay: Biodistribution of radioligand [125I]FIDA1 in liver of rat after 30 minutes after an intravenous injection is given (average of 3 rats); assay type: ADME, organism-based; conditions: in vivo, 0.5 h; how it was run: as §1

COc1cc(I)cc(C(=O)NC[C@@H]2CCCN2Cc2ccc(F)cc2)c1OC
Dose/organ (Rattus norvegicus [1]): 0.42% | Dose/organ (Rattus norvegicus [2]): 0.07% | Dose/organ (Rattus norvegicus [3]): 10.87% | Dose/g (Rattus norvegicus [4]): 0.14% | Dose/g (Rattus norvegicus [5]): 0.4% | Dose/organ (Rattus norvegicus [6]): 0.16% | Dose/organ (Rattus norvegicus [7]): 2.04% | Dose/organ (Rattus norvegicus [8]): 12.69% | Dose/g (Rattus norvegicus [9]): 0.47% | Dose/organ (Rattus norvegicus [10]): 0.04% | Dose/g (Rattus norvegicus [11]): 0.05% | Dose/g (Rattus norvegicus [12]): 0.01% | Dose/organ (Rattus norvegicus [13]): 0.21% | Dose/g (Rattus norvegicus [14]): 0.09% | Dose/g (Rattus norvegicus [15]): 0.04% | Dose/organ (Rattus norvegicus [16]): 1.06% | Dose/organ (Rattus norvegicus [17]): 0.43% | Dose/organ (Rattus norvegicus [18]): 7.04% | Dose/g (Rattus norvegicus [19]): 0.14%

CCN1CCC[C@H]1CNC(=O)c1cc(I)cc(OC)c1OCCF
Dose/g (Rattus norvegicus [20]): 0.0006% | Dose/organ (Rattus norvegicus [21]): 0.11% | Dose/g (Rattus norvegicus [22]): 0.03% | Dose/organ (Rattus norvegicus [1]): 0.11% | Dose/organ (Rattus norvegicus [2]): 0.07% | Dose/organ (Rattus norvegicus [23]): 0.51% | Dose/organ (Rattus norvegicus [24]): 4.97% | Dose/g (Rattus norvegicus [25]): 0.24% | Dose/organ (Rattus norvegicus [26]): 8.24% | Dose/g (Rattus norvegicus [27]): 0.05% | Dose/organ (Rattus norvegicus [28]): 0.31% | Dose/organ (Rattus norvegicus [29]): 0.76% | Dose/organ (Rattus norvegicus [30]): 0.03% | Dose/g (Rattus norvegicus [31]): 0.25% | Dose/g (Rattus norvegicus [32]): 0.007% | Dose/g (Rattus norvegicus [33]): 0.05% | Dose/organ (Rattus norvegicus [34]): 0.66% | Dose/g (Rattus norvegicus [15]): 0.013% | Dose/organ (Rattus norvegicus [35]): 0.14% | Dose/organ (Rattus norvegicus [36]): 22.4%
